Screens: PubChem BioAssay, Sanford-Burnham Center for Chemical Genomics
Hits are enriched below; roughly 1.7% of the tested compounds scored in any of these assays.
MT1-MMP act inh: blockers of MT1-MMP proenzyme processing, primary screen, HT1080 RFP-PRO-GFP cells, GFP/RFP fluorescence | Matrix metalloproteinase-14 (Homo sapiens), P50281 | GFP/RFP ratio fluorescence, overnight; percent of plate control window, DMSO zero | GFP/RFP ratio change, % at 20 µM | hit rate 0.061% among 360,000 | AID 651647, 2012;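 active = GFP/RFP ratio change of at least 30% with cell ATP level not reduced by more than half and red fluorescence within 50% of control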
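Assay system: HT1080 cells carrying an RFP-PRO-GFP reporter | Dosing: Single dose of 20 µM compound, 1% DMSO final | Incubation: Cells overnight before dosing, compound overnight, 37 °C, 5% CO2 | Evaluation: GFP/RFP fluorescence ratio | Control set: DMSO and RFP-L50D-GFP cell wells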
eIF4H FP inh: human eIF4H binding inhibitors, primary screen, translation initiation inhibitor project, biochemical, uHTS, fluorescence polarization. Eukaryotic translation initiation factor 4H (Homo sapiens), Q15056. eIF4H fluorescence polarization binding assay. inhibition, % at 35 µM. hit rate 0.94% among 290,000. AID 2012, 2009;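 also: calls also rest on retests at 20 µM and on dose response follow-up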
SKN-1 block: suppressors of acrylamide-induced Pgst-4::GFP reporter in worms, primary screen, SKN-1 inhibitor project, whole organism, uHTS, GFP/RFP fluorescence ratio, strain VP596; C. elegans VP596 Pgst-4::GFP/RFP ratio, 24 h; inhibition, % at 21.8 µM; hit rate 0.49% among 360,000;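 active = interference check ratio from 0.5 to 1.5 plus GFP to RFP signal ratio inhibition reaching or exceeding a fixed threshold, cut at about 30% in these data, passing the limit was not always enough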
PABP FP inh: PABP poly(A) RNA binding inhibitors, primary screen, biochemical, fluorescence polarization, uHTS | inhibition, % at 35 µM | hit rate 1% among 290,000;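 also: calls also rest on retests at 20 µM and on dose response follow-up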
Target sequence (P11940 whole entry, looked up): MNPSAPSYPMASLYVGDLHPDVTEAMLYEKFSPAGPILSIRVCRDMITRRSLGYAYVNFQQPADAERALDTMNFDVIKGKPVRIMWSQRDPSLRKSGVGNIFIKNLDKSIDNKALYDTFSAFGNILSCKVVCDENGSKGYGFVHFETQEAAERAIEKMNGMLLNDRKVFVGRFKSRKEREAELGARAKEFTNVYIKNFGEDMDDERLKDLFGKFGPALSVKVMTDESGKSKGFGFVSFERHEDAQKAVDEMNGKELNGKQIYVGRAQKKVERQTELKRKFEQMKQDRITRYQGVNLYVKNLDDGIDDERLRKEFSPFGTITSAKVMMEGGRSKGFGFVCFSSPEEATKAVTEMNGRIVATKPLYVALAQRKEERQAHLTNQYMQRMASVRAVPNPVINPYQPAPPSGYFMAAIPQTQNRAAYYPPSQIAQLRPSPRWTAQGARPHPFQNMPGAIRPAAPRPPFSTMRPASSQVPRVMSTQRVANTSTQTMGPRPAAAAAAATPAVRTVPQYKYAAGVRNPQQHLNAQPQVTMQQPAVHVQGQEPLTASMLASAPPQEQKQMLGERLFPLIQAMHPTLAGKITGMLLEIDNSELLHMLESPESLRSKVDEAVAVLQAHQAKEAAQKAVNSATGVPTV
PABP1 MLLE inh: inhibitors of PABP1 MLLE–PAM2 peptide binding, primary screen, biochemical, fluorescence polarization, FITC-PAM2, GST-MLLE; AID 588489, 2011; inhibition, % at 20 µM; Polyadenylate-binding protein 1 (Homo sapiens), P11940; hit rate 0.36% among 360,000; in the data active = inhibition above about 35%, passing the limit was not always enough;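 also: plate controls were DMSO wells with GST-MLLE for no effect and wells lacking GST-MLLE protein for full effect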
* hit, by the source's call; u = inconclusive; x = no result given; + = active, no number. Unless noted, no rule for the calls is given here.

SMILES | MT1-MMP act inh | eIF4H FP inh | SKN-1 block | PABP FP inh | PABP1 MLLE inh
COc1ccc(-c2nc(-c3ccc(Br)o3)no2)cc1OC | -4 | 4 | 8 | -8 | -2
COc1ccc(-c2csc(C(O)c3cccc(OC)c3)n2)cc1 (stereo not given) | -6 | x | 15 | x | -5
Cc1c(C(=O)Nc2ccc(S(=O)(=O)Nc3ncccn3)cc2)oc2ccc(F)cc12 | 8 | 12 | -7 | 1 | -5
CCC(C)c1ccc(NC(=S)NCc2ccccc2OC)cc1 (stereo not given) | 0 | 4 | 19 | -8 | -55
COc1ccc(-c2nnc(-c3ccc(Br)o3)o2)cc1OC | 2 | 5 | 36* | 11 | -10
Cc1oncc1-c1csc(-c2ccccc2Cl)n1 | 0 | 0 | 45* | -4 | -13
NS(=O)(=O)c1ccc(CCNC(=O)/C=C/c2ccccc2[N+](=O)[O-])cc1 | 0 | -6 | 5 | -10 | 6
C=CCn1c(O)c(N=NC(=O)OCC)c2ccccc21 | -1 | + | 16 | 74 | 5
COc1ccc(CCNC(=O)c2ccc(OCc3c(C)noc3C)c(OC)c2)cc1 | 4 | x | -8 | x | -5
O=C(CSc1ccc2c(c1)OCCO2)NCCc1ccc(Cl)cc1Cl | -1 | -12 | -2 | 5 | 40*
CC(O)(c1ccncc1)c1nc(-c2cccc(C(F)(F)F)c2)cs1 (stereo not given) | -29 | x | 21 | x | -10
O=c1c2ccccc2nnn1CSc1nc2ccccc2[nH]1 | 3 | -5 | 11 | -3 | -7
O=C(CSc1nc2ccccc2c2nc3ccccc3n12)NCc1ccco1 | -2 | 42 | 48* | 0 | -12
CCCOc1ccc(OCCSc2ncccn2)cc1 | 4 | 7 | 38* | -8 | -6
Cc1cccn2c(=O)c3cc(C(=O)NC4CCCC4)c(=N)n(CCCN4CCOCC4)c3nc12 | -5 | 25 | 13 | 0 | -1
Cc1ccc(C2=NN(C(=O)CCl)C(c3ccco3)C2)o1 (stereo not given) | 0 | -4 | 6 | 5 | -1
CC(=O)N1c2ccc(S(=O)(=O)N3CCCC3C(=O)Nc3ccc(C)cc3)cc2CC1C (stereo not given) | -1 | 54 | -6 | 12* | 3
O=C(c1nc[nH]c1C(=O)N1CCc2ccccc2C1)N1CCc2ccccc2C1 | 1 | x | 38* | x | -14
Cc1ccc(/C=C2\CCC3=C2OC(N)=C(C#N)C3c2ccc(C)cc2)cc1 (stereo not given) | -172 | u | 35* | u | 120
O=C(COC(=O)Cc1ccsc1)Nc1ccc(Cl)cn1 | 4 | x | 11 | x | 7
CCOC(=O)c1c(-c2ccccc2)csc1NC(=O)/C(C#N)=C/c1ccc(O)c(OC)c1 | -95 | u | 8 | + | 33
OCCC1CN(Cc2cccn2-c2ccccn2)CCN1C1CCCCC1 (stereo not given) | 2 | 0 | 10 | 4 | 11
CCCCCC(=O)Nc1ccc(C(=O)COC(=O)CN2C(=O)NC3(CCCC3)C2=O)cc1 | 0 | x | -1 | x | -13
CCOc1ccccc1N(C(=O)c1snc(C(N)=O)c1N)C(C(=O)NC1CCCC1)c1cccs1 (stereo not given) | -2 | -5 | -3 | 3 | 59*
O=C(NN=Cc1ccc(O)c(O)c1)c1ccccc1 | 2 | x | 3 | x | -2
SMILES | MT1-MMP act inh | eIF4H FP inh | SKN-1 block | PABP FP inh | PABP1 MLLE inh
Cc1ccc2c(C)c(C)c(=O)n(C)c2c1 | 3 | x | 11 | x | -11
COc1cccc(/C=C2\CC(C)Cc3c2nc2ccccc2c3C(=O)O)c1OC (stereo not given) | 0 | 44 | 40* | 32 | 8
CCOC(=O)CSc1nnc(-c2cc(OC)c(OC)c(OC)c2)o1 | 6 | -5 | 11 | 0 | -13
COc1ccc(C(=O)N2CCN(C)C(=O)[C@@H]2C)cc1OC1CCN(C(C)C)CC1 | -3 | 58 | 14 | 0 | 6
COC(=O)C(C)N1C(=O)S/C(=C\c2ccc(-c3ccc(C(=O)O)cc3C)o2)C1=O (stereo not given) | -10 | 52* | 11 | 45* | -97
COC(=O)[C@@]12C[C@@H](CC(=O)NCC34CC5CC(CC(C5)C3)C4)C(=O)N(Cc3ccccc3)C1=CCC(C)(C)C2 | -22 | x | -9 | x | x
CC(=O)Nc1cccc(OCC(=O)Nc2ccccc2)c1 | 1 | + | 2 | 62 | 12
CCc1ccc(N2CC(C(=O)N(CC)CC(=O)Nc3c(F)cccc3F)CC2=O)cc1 (stereo not given) | -2 | x | -7 | x | -4
COc1ccc(N=C2S/C(=C\c3ccc(OCC(=O)O)cc3)C(=O)N2CCc2c[nH]c3ccccc23)cc1 | -8 | 89 | 2 | 44* | -11
